Assay results as given in ChEMBL document CHEMBL1909504, “New series of isoniazid hydrazones linked with electron-withdrawing substituents” (Eur J Med Chem, 2011).
Converted amounts (≈) assume the structure as drawn.

Columns and labels:
Type in all cases: functional
[1] = system: Mycobacterium kansasii; experiment: Antimycobacterial activity against Mycobacterium kansasii 6509/96 isolate after 21 days; settings: 6509/96, 504 h
Procedure, shortened: (§1)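 MIC in Sula semi-synthetic medium at 37 °C. M. kansasii 6509/96 is a clinical isolate; M. kansasii CNTC My 235/80 comes from the Czech national collection. Compounds were dissolved in DMSO (max. 5% DMSO in water) and tested at 1000, 500, 250, 125, 62, 31, 16, 8, 4, 2 and 1 μmol L⁻¹. MIC was read after 7, 14 and 21 days.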

[2] = system: Mycobacterium tuberculosis; experiment: Antimycobacterial activity against Mycobacterium tuberculosis CNTC My 331/88 ATCC 27294 after 14 days; settings: CNTC My 331/88 ATCC 27294, 336 h
Procedure, shortened: (§2)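 Sula semi-synthetic medium at 37 °C. Compounds were dissolved in DMSO (max. 5% DMSO in water) and added to the medium at 1000, 500, 250, 125, 62, 31, 16, 8, 4, 2 and 1 μmol L⁻¹. MIC was read after 7, 14 and 21 days of incubation at 37 °C. Strains came from the Czech National Collection of Type Cultures.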

[3] = system: Mycobacterium avium; experiment: Antimycobacterial activity against Mycobacterium avium CNTC My 330/88 after 21 days; settings: CNTC My 330/88, 504 h; procedure, shortened: as §2
[4] = system: Mycobacterium kansasii; experiment: Antimycobacterial activity against Mycobacterium kansasii CNTC My 335/80 after 21 days; settings: 504 h; procedure, shortened: as §1
[5] = system: Mycobacterium kansasii; experiment: Antimycobacterial activity against Mycobacterium kansasii CNTC My 335/80 after 14 days; settings: 336 h; procedure, shortened: as §1
[6] = system: Mycobacterium avium; experiment: Antimycobacterial activity against Mycobacterium avium CNTC My 330/88 after 14 days; settings: CNTC My 330/88, 336 h; procedure, shortened: as §2
[7] = system: Mycobacterium kansasii; experiment: Antimycobacterial activity against Mycobacterium kansasii CNTC My 335/80 after 7 days; settings: 168 h; procedure, shortened: as §1
[8] = system: Mycobacterium kansasii; experiment: Antimycobacterial activity against Mycobacterium kansasii 6509/96 isolate after 7 days; settings: 6509/96, 168 h; procedure, shortened: as §1
[9] = system: Mycobacterium tuberculosis; experiment: Antimycobacterial activity against Mycobacterium tuberculosis CNTC My 331/88 ATCC 27294 after 21 days; settings: CNTC My 331/88 ATCC 27294, 504 h; procedure, shortened: as §2
[10] = system: Mycobacterium kansasii; experiment: Antimycobacterial activity against Mycobacterium kansasii 6509/96 isolate after 14 days; settings: 6509/96, 336 h; procedure, shortened: as §1

SMILES | MIC [1] | MIC [2] | MIC [3] | MIC [4] | MIC [5] | MIC [6] | MIC [7] | MIC [8] | MIC [9] | MIC [10]
O=C(N/N=C/Nc1ccc(F)cc1)c1ccncc1 | 8 µM (≈ 2.07 µg/mL) | 1 µM (≈ 0.258 µg/mL) | 500 µM (≈ 129 µg/mL) | > 1000 µM | 1000 µM (≈ 258 µg/mL) | 250 µM (≈ 64.6 µg/mL) | 250 µM (≈ 64.6 µg/mL) | 8 µM (≈ 2.07 µg/mL) | 2 µM (≈ 0.517 µg/mL) | 8 µM (≈ 2.07 µg/mL)
O=C(N/N=C/Nc1cccc([N+](=O)[O-])c1)c1ccncc1 | 16 µM (≈ 4.56 µg/mL) | 2 µM (≈ 0.571 µg/mL) | 500 µM (≈ 143 µg/mL) | 500 µM (≈ 143 µg/mL) | 250 µM (≈ 71.3 µg/mL) | 250 µM (≈ 71.3 µg/mL) | 125 µM (≈ 35.7 µg/mL) | 8 µM (≈ 2.28 µg/mL) | 2 µM (≈ 0.571 µg/mL) | 16 µM (≈ 4.56 µg/mL)
O=C(N/N=C/Nc1cccc(Cl)c1)c1ccncc1 | 16 µM (≈ 4.4 µg/mL) | 1 µM (≈ 0.275 µg/mL) | 1000 µM (≈ 275 µg/mL) | 500 µM (≈ 137 µg/mL) | 500 µM (≈ 137 µg/mL) | 500 µM (≈ 137 µg/mL) | 125 µM (≈ 34.3 µg/mL) | 16 µM (≈ 4.4 µg/mL) | 1 µM (≈ 0.275 µg/mL) | 16 µM (≈ 4.4 µg/mL)
O=C(N/N=C/Nc1ccc(Cl)cc1)c1ccncc1 | 32 µM (≈ 8.79 µg/mL) | 1 µM (≈ 0.275 µg/mL) | 1000 µM (≈ 275 µg/mL) | 1000 µM (≈ 275 µg/mL) | 250 µM (≈ 68.7 µg/mL) | 500 µM (≈ 137 µg/mL) | 125 µM (≈ 34.3 µg/mL) | 16 µM (≈ 4.4 µg/mL) | 1 µM (≈ 0.275 µg/mL) | 32 µM (≈ 8.79 µg/mL)
O=C(N/N=C/Nc1ccc(O)cc1)c1ccncc1 | 62.5 µM (≈ 16 µg/mL) | 4 µM (≈ 1.03 µg/mL) | 500 µM (≈ 128 µg/mL) | 500 µM (≈ 128 µg/mL) | 500 µM (≈ 128 µg/mL) | 500 µM (≈ 128 µg/mL) | 250 µM (≈ 64.1 µg/mL) | 32 µM (≈ 8.2 µg/mL) | 8 µM (≈ 2.05 µg/mL) | 62.5 µM (≈ 16 µg/mL)
